# This is one part of a sample in which hits are shown more often than they occur.
# GSH fluor: GSH bead compound fluorescence profile; GSH beads flow cytometry, compound fluorescence 488/530 nm; active compounds read high; fluorescence (KMESF) at 10 µM; 190,000 tested, 0.25% active; AID 1776; in the data active = fluorescence above about 89;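 note: glutathione beads carrying GST-tagged Bcl family fusion proteins plus one bare bead set; values are compound well signal with DMSO vehicle wells as background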
# Avidin fluor: avidin bead compound fluorescence profile. Avidin beads, compound fluorescence 488/530 nm, flow cytometry; active compounds read high. fluorescence (KMESF) at 10 µM. 220,000 tested, 0.38% active. AID 1775; in the data active = fluorescence above about 47
# ABCG2 block: inhibitors of human ABCG2 transporter, ABCB1 counter-screen; Q9UNQ0; IgMXP3 cells, JC-1 efflux, flow cytometry; inhibition, % at 6.6 µM; 190,000 tested, 0.1% active; AID 1325;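 active = inhibition above 80%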;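 note: 0% = DMSO and 100% = nicardipine control wells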
#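 material = IgMXP3 (ABCG2) plus far-red-tagged CCRF-Adr (ABCB1) cells | amount = 3 million cells/mL, equal mix of both lines | also added = JC-1 transporter substrate | dosing = one concentration, 6.6 µM final | schedule = 10 min at 25 °C | measured by = flow cytometric JC-1 green MFI at 530 nm | read-out basis = percent efflux inhibition, scaled nicardipine 100% to DMSO 0%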
# ABCB1 inh: inhibitors of human ABCB1 transporter, ABCG2 counter-screen; 190,000 tested, 0.067% active; CCRF-Adr cells, JC-1 efflux, flow cytometry; AID 1326; inhibition, % at 6.6 µM; in the data active = inhibition above about 40%;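 note: 0% = vehicle and 100% = reference inhibitor; higher value means more JC-1 retained so stronger ABCB1 efflux block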
# L major viab: Leishmania major promastigote growth inhibition | Leishmania major promastigotes, resazurin fluorescence viability | inhibition, % at 10 µM | 200,000 tested, 9% active;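 note: promastigotes grown with compound for 44 hours at 28 °C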
# PKD1 kinase inh: blocks activity of human protein kinase D1; PKD1 kinase fluorescence polarization assay; 200,000 tested, 0.056% active; Q15139; inhibition, % (no concentration beside the values)
# Starred values were filed as active, the others as inactive; x = no result shown. Cut-off read from the data, not from the text of the source, unless noted: active = inhibition above about 50%; inactive = the rest.
SMILES,GSH fluor,Avidin fluor,ABCG2 block,ABCB1 inh,L major viab,PKD1 kinase inh
COc1ccc(S(=O)(=O)NCCCCC(=O)O)cc1C(=O)O,15,9,2,1,-12,-5
CCOC(=O)C1(CCc2ccccc2)CCN(C(=O)CN2CCOC2=O)CC1,9,9,4,1,7,-5
COC(=O)c1c(NC(=O)C2SC(=NC3CCCCC3)C(C(N)=O)=C2N)sc2c1CCCC2 (configuration not stated),15,6,-8,-1,-2,-3
COc1ccc(OC)c(C2=Nn3c(nnc3C3CCCCC3)SC2)c1,31,4,-1,-2,10,-1
COCCCNCCOc1ccc(C(C)(C)c2ccccc2)cc1,4,12,1,2,100*,2
Cc1ccc(N2NC(C)(c3cccs3)NC2=S)cc1 (configuration not stated),16,11,-5,-1,89*,-5
C=CCn1c(Cc2ccc(OC)cc2)nnc1SCc1nc2ccccc2c(=O)[nH]1,25,11,3,1,-6,-3
Cc1nn(C)c(C(=O)NNC(=S)NCC(C)C)c1Cl,10,8,2,1,-6,0
CCOc1ccc(NC(=O)[C@@H](NC(=O)c2ccccc2Br)C(C)C)cc1,30,6,2,0,98*,-8
Cc1ccc2nc(-c3cccnc3)c(NC3CCCCC3)n2c1,4,13,0,1,88*,-2
Cc1cc(N2CCN(C)CC2)nc2ccc(NC(=S)N3CCN(c4ccccn4)CC3)cc12,19,11,9,2,95*,-1
COc1cc2[nH]c(=O)c(C(=O)NCCCN3CCCCC3)c(O)c2cc1OC,15,39,2,0,94*,-3
COc1ccc(C(=O)C2CCCN(Cc3cn[nH]c3-c3ccccc3)C2)cc1OC (configuration not stated),13,12,1,0,-2,-8
CCC(CC)C(=O)N(CCc1ccc(OC)cc1)Cc1nc2ccccc2c(=O)[nH]1,54,11,7,2,100*,-12
COc1cccc(NC(=O)Nc2ccc3nsnc3c2)c1,41,6,-1,-1,99*,-5
Cc1ccc(Cl)cc1N1CCN(C(=O)Cc2ccc(-n3c(=O)[nH]c4ccsc4c3=O)cc2)CC1,4,13,10,0,57*,-5
Cc1c(C(=O)NCC2COc3ccccc3O2)oc2ccc(S(=O)(=O)N(C)C3CCCCC3)cc12 (configuration not stated),32,30,6,1,53*,-6
CC(C(=O)Nc1nc2ccccc2s1)n1cc([N+](=O)[O-])cn1 (configuration not stated),12,14,9,1,4,-3
CCOc1ccc(NC(=S)N(CCc2c(C)[nH]c3ccc(C)cc23)Cc2ccncc2)cc1,18,x,8,3,70*,-8
COc1ccc(CCNC(=O)CSCc2ccc(Cl)cc2)cc1OC,13,11,12,1,1,-7
CC(C)C1CC(CCN)(Cc2ccccc2)CCO1 (configuration not stated),11,11,0,0,-1,1
CCC(C)(C)C1CCc2c(sc(NC(=O)c3ccccc3C(=O)O)c2C#N)C1 (configuration not stated),x,3,x,x,x,x
Cc1cc(NC(=O)COC(=O)C(Nc2ccc(C(F)(F)F)cc2Cl)C(C)C)no1 (configuration not stated),22,16,1,0,11,2
O=C(CC12CC3CC(CC(C3)C1)C2)NC(=S)N1CCCCC1,10,7,-3,0,-3,-18
CC(=O)NC(=S)Nc1ccc(S(=O)(=O)Nc2nc(C)cc(C)n2)cc1,18,8,1,-1,-4,5
SMILES,GSH fluor,Avidin fluor,ABCG2 block,ABCB1 inh,L major viab,PKD1 kinase inh
CCOc1ccc(-c2nnc(-c3ccccc3)o2)cc1,16,5,6,0,-4,2
CCOC(=O)c1c(-c2ccc(C)o2)csc1NC(=S)NC(=O)c1ccccc1Br,13,10,-6,-6,18,4
CCOCCc1c(O)nc(SCCOc2ccc(C)c(C)c2)[nH]c1=O,55,10,0,0,-6,3
CC(C)CC(=O)/C(=C\c1ccc(Cl)cc1Cl)n1cncn1,12,-1,8,0,100*,-8
CC(C)C[C@H](NC(=O)c1nc[nH]c1C(=O)N(C)Cc1ccccc1)C(=O)OC(C)(C)C,20,7,3,2,18,3
NC(=O)c1ccccc1NC(=O)c1ccccc1S(=O)(=O)c1ccccc1[N+](=O)[O-],5,11,8,2,65*,10
COc1ccc(-c2nc(CN3CCCCC3c3nccn3C)c(C)o2)c(C)c1C (configuration not stated),17,13,1,-2,97*,-2
CCCN1CCC(NC(=S)Nc2ccc([N+](=O)[O-])cc2)CC1,19,6,2,0,83*,-4
CCOC(=O)C(NC(=O)CC)(Nc1nc2c(s1)CCCC2)C(F)(F)F (configuration not stated),156*,7,0,1,7,-9
O=C(c1cccc([N+](=O)[O-])c1)N1CCN(c2cccc(Cl)c2)CC1,6,13,7,1,33,-7
Cc1nc(-c2ccc([N+](=O)[O-])cc2)sc1C(=O)O,17,7,1,1,-4,3
Cc1nn(C(C)C(=O)c2cccc(Cl)c2)c(C)c1[N+](=O)[O-] (configuration not stated),13,8,8,-1,-6,-4
COc1ccc(/C=C/C(=O)NC(=S)Nc2ccc(C(=O)O)cc2)cc1,6,17,0,0,69*,-4
COC(=O)c1cc(NC(=O)Nc2cccc(Cl)c2)ccc1Cl,20,8,-1,0,71*,11
O=C(NCc1ccc(F)cc1)c1ccccc1OCc1ccccc1,10,7,67,3,79*,-21
CCOc1ccc2nc(NC(=O)c3ccoc3C)sc2c1,35,56*,41,0,42,-6
Cc1ccccc1N(CC(=O)NCc1ccc2c(c1)OCO2)C(=O)CCC(=O)Nc1ccccn1,68,7,2,1,61*,9
CCn1c(SCc2nnc(-c3ccccc3)o2)nnc1-c1ccc(S(=O)(=O)N2CCCC2)cc1,9,15,2,1,99*,5
CC(C)N(c1ccccc1)c1ccc(NC(=O)COC(=O)CCN2C(=O)c3cccc([N+](=O)[O-])c3C2=O)cc1,10,6,15,3,-11,-10
Cc1cc(-c2csc(NC(=O)c3cc4ccccc4o3)n2)c(C)n1C,21,24,0,-1,-1,-13
CC(=O)c1ccc(Nc2cc(C)nc3ccc(C)cc23)cc1,13,11,1,0,84*,0
CCN(CC)C(=O)CSc1nc2c(c(-c3cccnc3)c1C#N)CCCC2,20,9,10,6,4,-1

# High-throughput results as filed in PubChem.
